Experimental data taken from ChEMBL document CHEMBL2331168, “Anticonvulsant evaluation of aminoalkanol derivatives of 2- and 4-methylxanthone” (Bioorg Med Chem, 2013).
Calls of active or inactive are those of the source.

Key:
[1] = system: Mus musculus; test: Protective index, ratio TD50 for albino mouse to ED50 for albino mouse by subcutaneous pentetrazole-induced seizure test after 1 hr; format: functional
[2] = system: Mus musculus; test: Anticonvulsant activity in ip dosed albino mouse assessed as protection against subcutaneous pentetrazole-induced seizures after 1 hr; format: functional
[3] = organism: Mus musculus; test: Protective index, ratio TD50 for albino mouse to ED50 for albino mouse by maximal electroshock-induced seizure test after 1 hr; format: functional
Method in brief: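 Protective index was calculated as mouse ip TD50 (rotorod) divided by mouse ip MES ED50, both obtained by quantitative dose-response testing at the stated post-dose time.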

[4] = system: Mus musculus; test: Anticonvulsant activity in ip dosed albino mouse assessed as protection against maximal electroshock-induced seizures after 1 hr; format: functional
Method in brief: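 ED50, with 95% confidence intervals, was the ip dose protecting 50% of mice in the MES test. It was measured at the stated post-dose time in male albino mice given suspensions in 0.5% methylcellulose. MES used 60 Hz, 50 mA, 0.2 s corneal stimulation, and the endpoint was abolition of hindlimb tonic extension.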

[5] = Neurotoxicity in ip dosed albino mouse assessed as minimal motor impairment after 1 hr by rotorod test; format: toxicity, organism-based; settings: in vivo
Method in brief: (§1)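 TD50, with 95% confidence intervals, was the ip dose causing neurotoxicity in 50% of male albino mice. Deficit was judged on the rotorod: a 1 in. knurled rod at 6 rpm, where failure to hold on for 1 min in each of three trials counted as deficit. Read at the stated time after dosing.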

[6] = system: Rattus norvegicus; test: Anticonvulsant activity in Sprague-Dawley rat assessed as protection against maximal electroshock-induced seizures at 30 mg/kg, po after 2 hrs; format: functional, organism-based; parameters: dose 30 mg/kg
Method in brief: (§2)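 Male Sprague-Dawley rats dosed orally at 30 mg/kg and tested at 0.25, 0.5, 1, 2 and 4 h. Seizures were induced by 60 Hz alternating current at 150 mA for 0.2 s through corneal electrodes, after a drop of 0.9% NaCl in each eye. Protection meant abolition of hindlimb tonic extension. Reported as protected/tested, usually 4 rats per time point.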

[7] = system: Rattus norvegicus; test: Anticonvulsant activity in Sprague-Dawley rat assessed as protection against maximal electroshock-induced seizures at 30 mg/kg, po after 0.5 hrs; format: functional, organism-based; parameters: dose 30 mg/kg; method in brief: as §2
[8] = system: Rattus norvegicus; test: Anticonvulsant activity in Sprague-Dawley rat assessed as protection against maximal electroshock-induced seizures at 30 mg/kg, po after 0.25 hrs; format: functional, organism-based; parameters: dose 30 mg/kg; method in brief: as §2
[9] = system: Mus musculus; test: Neurotoxicity in albino mouse assessed as minimal motor impairment at 300 mg/kg, ip after 4 hrs by rotorod test; format: toxicity, organism-based; parameters: dose 300 mg/kg, route intraperitoneal; settings: in vivo
Method in brief: (§3)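 Male albino mice (Carworth Farms No. 1) were dosed ip with suspensions in 0.5% methylcellulose and put on a 1 in. knurled rod rotating at 6 rpm at set times after dosing. Neurotoxicity meant failure to stay on the rod for at least 1 min in each of three trials. Scored as impaired/tested.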

[10] = system: Mus musculus; test: Neurotoxicity in albino mouse assessed as minimal motor impairment at 100 mg/kg, ip after 4 hrs by rotorod test; format: toxicity, organism-based; parameters: dose 100 mg/kg, route intraperitoneal; settings: in vivo; method in brief: as §3
[11] = system: Mus musculus; test: Neurotoxicity in albino mouse assessed as minimal motor impairment at 30 mg/kg, ip after 4 hrs by rotorod test; format: toxicity, organism-based; parameters: dose 30 mg/kg, route intraperitoneal; settings: in vivo; method in brief: as §3
[12] = system: Mus musculus; test: Anticonvulsant activity in albino mouse assessed as protection against subcutaneous pentetrazole-induced seizures at 300 mg/kg, ip after 4 hrs; format: functional, organism-based; parameters: dose 300 mg/kg
Method in brief: (§4)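 Male albino mice (Carworth Farms No. 1) received compound ip in 0.5% methylcellulose, then pentetrazole 85 mg/kg sc in 0.9% NaCl at 0.5 or 4 h. Mice were watched for at least 30 min. Protection meant no threshold seizure, defined as a single clonic spasm lasting at least 5 s. Scored as protected/tested.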

[13] = system: Mus musculus; test: Anticonvulsant activity in albino mouse assessed as protection against subcutaneous pentetrazole-induced seizures at 100 mg/kg, ip after 4 hrs; format: functional, organism-based; parameters: dose 100 mg/kg; method in brief: as §4
[14] = system: Mus musculus; test: Anticonvulsant activity in albino mouse assessed as protection against subcutaneous pentetrazole-induced seizures at 300 mg/kg, ip after 0.5 hrs; format: functional, organism-based; parameters: dose 300 mg/kg; method in brief: as §4
[15] = system: Mus musculus; test: Anticonvulsant activity in albino mouse assessed as protection against subcutaneous pentetrazole-induced seizures at 30 mg/kg, ip after 4 hrs; format: functional, organism-based; parameters: dose 30 mg/kg; method in brief: as §4
[16] = system: Mus musculus; test: Anticonvulsant activity in albino mouse assessed as protection against subcutaneous pentetrazole-induced seizures at 100 mg/kg, ip after 0.5 hrs; format: functional, organism-based; parameters: dose 100 mg/kg; method in brief: as §4
[17] = system: Mus musculus; test: Anticonvulsant activity in albino mouse assessed as protection against subcutaneous pentetrazole-induced seizures at 30 mg/kg, ip after 0.5 hrs; format: functional, organism-based; parameters: dose 30 mg/kg; method in brief: as §4
[18] = system: Mus musculus; test: Anticonvulsant activity in albino mouse assessed as protection against maximal electroshock-induced seizures at 300 mg/kg, ip after 4 hrs; format: functional, organism-based; parameters: dose 300 mg/kg
Method in brief: (§5)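 Male albino mice (Carworth Farms No. 1) were given the compound ip as a suspension in 0.5% methylcellulose at 3–300 mg/kg. MES testing was at 0.5 and 4 h, sometimes also at 0.25 and 1 h. Current was 60 Hz, 50 mA, 0.2 s via corneal electrodes, with saline eye drops. Protection meant no hindlimb tonic extension, scored as protected/tested.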

[19] = system: Mus musculus; test: Anticonvulsant activity in albino mouse assessed as protection against maximal electroshock-induced seizures at 30 mg/kg, ip after 4 hrs; format: functional, organism-based; parameters: dose 30 mg/kg; method in brief: as §5
[20] = system: Mus musculus; test: Anticonvulsant activity in albino mouse assessed as protection against maximal electroshock-induced seizures at 300 mg/kg, ip after 0.5 hrs; format: functional, organism-based; parameters: dose 300 mg/kg; method in brief: as §5
[21] = system: Mus musculus; test: Anticonvulsant activity in albino mouse assessed as protection against maximal electroshock-induced seizures at 100 mg/kg, ip after 0.5 hrs; format: functional, organism-based; parameters: dose 100 mg/kg; method in brief: as §5
[22] = system: Mus musculus; test: Anticonvulsant activity in albino mouse assessed as protection against maximal electroshock-induced seizures at 30 mg/kg, ip after 0.5 hrs; format: functional, organism-based; parameters: dose 30 mg/kg; method in brief: as §5
[23] = system: Mus musculus; test: Neurotoxicity in albino mouse assessed as minimal motor impairment at 30 mg/kg, ip after 0.5 hrs by rotorod test; format: toxicity, organism-based; parameters: dose 30 mg/kg, route intraperitoneal; settings: in vivo; method in brief: as §3
[24] = system: Rattus norvegicus; test: Neurotoxicity in Sprague-Dawley rat assessed as minimal motor impairment at 30 mg/kg, po after 1 hr by rotorod test; settings: in vivo
[25] = system: Rattus norvegicus; test: Neurotoxicity in Sprague-Dawley rat assessed as minimal motor impairment at 30 mg/kg, po after 4 hrs by rotorod test; settings: in vivo
[26] = system: Rattus norvegicus; test: Neurotoxicity in Sprague-Dawley rat assessed as minimal motor impairment at 30 mg/kg, po after 2 hrs by rotorod test; settings: in vivo
[27] = system: Rattus norvegicus; test: Neurotoxicity in Sprague-Dawley rat assessed as minimal motor impairment at 30 mg/kg, po after 0.5 hrs by rotorod test; settings: in vivo
[28] = system: Rattus norvegicus; test: Neurotoxicity in Sprague-Dawley rat assessed as minimal motor impairment at 30 mg/kg, po after 0.25 hrs by rotorod test; settings: in vivo
[29] = Neurotoxicity in ip dosed albino mouse assessed as minimal motor impairment after 2 hrs by rotorod test; format: toxicity, organism-based; settings: in vivo; method in brief: as §1
[30] = system: Mus musculus; test: Protective index, ratio TD50 for albino mouse to ED50 for albino mouse by subcutaneous pentetrazole-induced seizure test after 2 hrs; format: functional
[31] = system: Mus musculus; test: Anticonvulsant activity in ip dosed albino mouse assessed as protection against subcutaneous pentetrazole-induced seizures after 2 hrs; format: functional
[32] = system: Rattus norvegicus; test: Anticonvulsant activity in Sprague-Dawley rat assessed as protection against maximal electroshock-induced seizures at 30 mg/kg, po after 4 hrs; format: functional, organism-based; parameters: dose 30 mg/kg; method in brief: as §2
[33] = system: Rattus norvegicus; test: Anticonvulsant activity in Sprague-Dawley rat assessed as protection against maximal electroshock-induced seizures at 30 mg/kg, po after 1 hr; format: functional, organism-based; parameters: dose 30 mg/kg; method in brief: as §2
[34] = system: Mus musculus; test: Neurotoxicity in albino mouse assessed as minimal motor impairment at 300 mg/kg, ip after 0.5 hrs by rotorod test; format: toxicity, organism-based; parameters: dose 300 mg/kg, route intraperitoneal; settings: in vivo; method in brief: as §3
[35] = system: Mus musculus; test: Neurotoxicity in albino mouse assessed as minimal motor impairment at 100 mg/kg, ip after 0.5 hrs by rotorod test; format: toxicity, organism-based; parameters: dose 100 mg/kg, route intraperitoneal; settings: in vivo; method in brief: as §3
[36] = system: Mus musculus; test: Anticonvulsant activity in albino mouse assessed as protection against maximal electroshock-induced seizures at 100 mg/kg, ip after 4 hrs; format: functional, organism-based; parameters: dose 100 mg/kg; method in brief: as §5

Row | Structure (SMILES) | Ratio TD50/ED50 [3] | ED50 [4] [mg/kg] | Activity [6] | Activity [9] | Activity [10] | Activity [11] | Activity [12] | Activity [13] | Activity [14] | Activity [15] | Activity [16] | Activity [17] | Activity [18] | Activity [19] | Activity [20] | Activity [22] | Activity [23] | Activity [24] | Activity [25] | Activity [26] | other results
1 | CC[C@H](CO)NCc1ccc2oc3cc(OC)ccc3c(=O)c2c1 | 2.51 | 107 | inactive | Non-toxic | Non-toxic | Non-toxic | inactive | inactive | inactive | inactive | inactive | inactive | Active | inactive | Active | inactive | Non-toxic | Non-toxic | Non-toxic | Non-toxic | Ratio TD50/ED50 [1]: <1.54; ED50 [2]: > 175 mg/kg; TD50 at 1 h [5]: 269 mg/kg; Activity [7]: inactive; Activity [8]: inactive; Activity [21]: Active; Activity [27]: Non-toxic; Activity [28]: Non-toxic
2 | C[C@@H](CO)NCc1ccc2oc3ccc(Cl)cc3c(=O)c2c1 | 3.93 | 79.7 | inactive | Non-toxic | Non-toxic | Non-toxic | inactive | inactive | inactive | inactive | inactive | inactive | Active | inactive | inactive | inactive | Non-toxic | Non-toxic | Non-toxic | Non-toxic | TD50 at 2 h [29]: 313 mg/kg; Ratio TD50/ED50 [30]: <0.84; ED50 [31]: > 375 mg/kg; Activity [32]: inactive; Activity [33]: inactive; Activity [34]: Non-toxic; Activity [35]: Non-toxic; Activity [36]: Active; Activity [27]: Non-toxic; Activity [28]: Non-toxic
